# A selection: hits, their analogues and other compounds. The true share with any hit is near 5.4%.
# DAT uptake mod: changed human dopamine transporter uptake under cocaine IC80; LLC-PK1 hDAT cells, [14C]-dopamine uptake with cocaine IC80; actives deviate in either direction; AID 449768; actives 1.3% (n = 110,000); B-score at 10 µM;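 active = Z score or B-score, a plate-position-corrected score, falls beyond the plate's 99.7% confidence bounds, in either direction; inactive = both scores lie inside the 99.7% bounds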;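 note: scored against the spread of the other compound wells on the same plate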
# HIV Rev-RRE inh: disrupts HIV-1 Rev binding to RRE RNA; Rev peptide-RRE RNA binding, FRET; inhibition, % at 8 µM; actives 0.79% (n = 97,000); AID 704;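 active = inhibition above the screen-wide mean plus 3 SD, cut at about 35% in these data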;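 note: 0% = median DMSO wells and 100% = median Neomycin B control wells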
#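 Probe or stimulus: fluorescein-Rev peptide as binding partner; assay system: Cy5-tagged RRE RNA duplex with fluorescein-tagged Rev peptide; timing: 5 min compound–RNA preincubation, then 15 min with peptide, 25 °C; medium: HEPES pH 7.5 buffer with KCl, MgCl2, NaCl and EDTA; signal: fluorescein-to-Cy5 FRET, 480 nm excitation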
# Cav32 inh: human Cav3.2 channel inhibition, primary screen; Cav3.2-expressing cells, Fluo-4 calcium fluorescence FDSS; stronger effect = lower value; B-score at 10 µM; O95180; actives 4% (n = 100,000);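 active = single-dose well whose peak fluorescence ratio is a statistical outlier from its plate by either plate-standardised score or position-corrected B-score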
# EphB4 antag: blocks human EphB4 binding to ephrin-B2. P54760. EphB4 LBD / TNYL-RAW-Alexa532 peptide, fluorescence polarization. inhibition, % at 7 µM. actives 0.15% (n = 97,000). AID 720;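 active = inhibition above the screen-wide mean inhibition plus 3 SD, cut at about 15% in these data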;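 note: 0% = DMSO wells and 100% = excess unlabeled TNYL-RAW peptide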
# Numbers without * were called inactive; . = no result shown; [ ] = remark or other dose.
SMILES,DAT uptake mod,HIV Rev-RRE inh,Cav32 inh,EphB4 antag
CCCNC(=O)c1c(CSc2ccc(Cl)cc2)noc1C(=O)NCc1ccccc1,0.19,.,-2.7,.
Cc1ccccc1N1C(=O)c2cccc3c(N(C)CCO)ccc(c23)C1=O,-0.086,125*[fluorescence artefact?],-4.3*,3
CC(C)C[C@H](N)c1cn([C@@H](Cc2ccc(O)cc2)C(=O)N2CCNCC2)nn1,-0.85,.,0.63,.
Cc1ccc(/C=N\Nc2cn[nH]c(=O)c2Cl)cc1,0.76,13,-5.3*,-4
Cc1cc(=O)oc(C)c1C(=O)Nc1ccc2ncccc2c1,-0.6,125*[fluorescence artefact?],-2.3,3
CC(=O)N(CCC(Cc1ccccc1)c1ccc2c(c1)OCO2)Cc1ccccc1F (stereo unspecified),.,2,.,-2
O=C(O)c1ccc(C(=O)c2ccc3c(c2)C(=O)N(Cc2ccco2)C3=O)cc1,0.26,-4,1.4,0
COc1ccc(C2CC(c3cccs3)=NN2c2nc(-c3ccccc3)cs2)cc1OC (stereo unspecified),-0.014,2,0.3,2
Cc1ccc2oc(=O)n(Cc3ccccc3OC(C)C)c2c1,-1,10,-6*,8
NS(=O)(=O)c1ccc(CCNC(=O)COC(=O)C2CCCN2C(=O)c2cccs2)cc1 (stereo unspecified),-1.1,5,-0.0095,5
CC(C)c1nc(SCC(=O)c2ccccc2)c2c(=O)n(C)c(=O)n(C)c2n1,0.022,11,0.078,5
CC1=C(C(=O)OCC(Br)(Br)Br)C(c2ccc(Br)cc2)NC(=O)N1CCCC(=O)O (stereo unspecified),0.84,.,0.089,.
CCOC(=O)CNC(c1ccccc1)c1cc(Br)ccc1NC(=O)OCC (stereo unspecified),0.11,16,-5.9*,-2
Cc1cc(C)cc(-n2c(C)cc(/C=N/NC(=O)c3cccc([N+](=O)[O-])c3C)c2C)c1,0.22,-3,-2.5,3
CC1CCN(c2oc(-c3ccccc3Cl)nc2C#N)CC1,1.2,.,-0.67,.
CC1CC(C)CN(C(=O)CSc2nnc(-c3ccc(Cl)s3)o2)C1 (stereo unspecified),0.51,.,-3.4*,.
Cc1ccc(-n2nnnc2-c2cnc(N3CCCC3)nc2C(F)(F)F)cc1,1,-2,-4.5*,5
CSc1cccc(NS(=O)(=O)c2ccccc2)c1,-0.23,3,-1,3
O=[n+]1c2c(n([O-])c3cc(F)ccc31)CCCC2,0.1,4,0.098,-2
FC(F)(F)c1cnc(Sc2nnc(-c3cccs3)n2CC2CCCO2)c(Cl)c1 (stereo unspecified),0.48,-4,1.4,7
COc1cc2nc(=S)n3[nH]c(CCn4c(C)nc5ccccc54)nc3c2cc1OC,0.43,.,3.3*,.
CCOCCOC(=O)c1ccc(-n2cncn2)nc1,-2.1,5,-0.6,-3
Cc1ccc(N(C)C(=O)c2ccc3c(Cl)c4c(nc3c2)CCC4)cc1C,0.81,.,-5.5*,.
O=c1c2ccccc2oc2cc(C#CC3(O)CCCCC3)ccc12,2.2*,.,0.18,.
O=C(CSCC(=O)N1CCN(c2ccccc2)CC1)Nc1nc(-c2ccc(Cl)s2)cs1,-0.42,-3,-5.6*,-1
SMILES,DAT uptake mod,HIV Rev-RRE inh,Cav32 inh,EphB4 antag
O=C1[C@H]2[C@@H](C(=O)N1c1cc(Cl)cc(Cl)c1)[C@]1(C(=O)Nc3ccccc31)N1CCC[C@@H]21,3.8*,15,-1.9,5
CCN(CC)S(=O)(=O)c1cccc(NC(=O)COC(=O)c2cc(C)oc2C)c1,-0.44,1,-6*,-9
CCCc1nc2ccccc2c(=O)n1/N=C/c1ccc(O)cc1O,-8.8*,2,-0.61,0
COc1ccc(OC)c(/C(O)=C/C(=O)C(=O)Nc2ccccc2OC)c1,1.1,7,-8.5*,2
CCc1nc(N2CCOCC2)c(C#N)c2c1CCCC2,1.5,12,-4.5*,1
C=CCSc1nc(-c2ccccc2)c2cc(Cl)ccc2n1,-1.6*,23,-0.011,-1
CCN(CC)c1ccc(/C=C2\C(=O)N(c3ccc([N+](=O)[O-])cc3)N=C2N2CCOCC2)cc1,.,6,.,0
